These results are taken from ChEMBL document CHEMBL4219197, “Synthesis, biological evaluation and SAR of naftopidil-based arylpiperazine derivatives” (Bioorg Med Chem Lett, 2018).

Assay [1] has as its target T1, Alpha-1A adrenergic receptor (Homo sapiens, UniProt P35348).
T1 sequence (P35348 whole entry): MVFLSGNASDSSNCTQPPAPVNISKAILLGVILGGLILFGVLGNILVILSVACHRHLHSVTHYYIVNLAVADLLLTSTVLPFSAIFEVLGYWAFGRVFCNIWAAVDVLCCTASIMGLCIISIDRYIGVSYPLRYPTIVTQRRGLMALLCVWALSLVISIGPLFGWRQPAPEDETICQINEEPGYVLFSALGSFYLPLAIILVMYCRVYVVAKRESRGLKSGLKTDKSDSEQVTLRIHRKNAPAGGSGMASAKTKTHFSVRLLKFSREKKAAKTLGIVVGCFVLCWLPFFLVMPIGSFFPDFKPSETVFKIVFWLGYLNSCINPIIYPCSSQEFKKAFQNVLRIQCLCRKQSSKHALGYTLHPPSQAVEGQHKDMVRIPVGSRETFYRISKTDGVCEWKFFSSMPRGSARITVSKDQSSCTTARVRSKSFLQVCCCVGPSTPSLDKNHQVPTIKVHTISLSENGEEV
Description: Antagonist activity at alpha 1A adrenergic receptor (unknown origin) by luciferase reporter gene assay. The format is functional. Put shortly:
(§1)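 Dual-luciferase reporter assay measuring antagonism at α1A, α1B and α1D adrenoceptor subtypes. IC50 values are means of three experiments.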
A general note: Reporter assays use an easily measured gene product as a stand-in for the process of interest.

A short description of assay [2]: Cytotoxicity against human WPMY-1 cells assessed as growth inhibition after 24 hrs by CCK8 assay. The conditions noted are these: WPMY-1, 24 h. The assay is classed as cell-based. Put shortly:
(§2)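 Cells (PC-3, LNCaP, DU145, normal prostate […] WPMY-1) exposed 24 h to escalating concentrations; viability by CCK-8 read-out as percent of control; IC50 derived.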
In general terms: Tetrazolium assays rely on reduction of a dye to a coloured formazan, in cell work by metabolically active cells.

In assay [3] the test system is PC-3. Description: Cytotoxicity against human PC3 cells assessed as growth inhibition after 24 hrs by CCK8 assay. The assay is classed as functional, cell-based. The settings on record: PC-3, 24 h. In a few lines: as §2
In assay [4] the test system is DU-145. Description: Induction of apoptosis in human DU145 cells assessed as late apoptotic cells at 8 uM after 24 hrs by Annexin V/propidium iodide staining based flow cytometry (reference value: 0.17%). The format is functional. In general terms: A flow cytometer gives signals particle by particle.
For assay [5], the system named is DU-145. Description: Induction of apoptosis in human DU145 cells assessed as necrotic cells at 8 uM after 24 hrs by Annexin V/propidium iodide staining based flow cytometry (reference value: 0.33%). The assay is classed as functional.
The test system of assay [6] is LNCaP. Description: Cytotoxicity against human LNCAP cells assessed as growth inhibition after 24 hrs by CCK8 assay. The format is functional, cell-based. Put shortly:
as §2

The test system of assay [7] is DU-145. Description: Induction of apoptosis in human DU145 cells assessed as early apoptotic cells at 8 uM after 24 hrs by Annexin V/propidium iodide staining based flow cytometry (reference value: […]). The assay is classed as functional.
The test system of assay [8] is DU-145. Description: Induction of apoptosis in human DU145 cells assessed as live cells at 8 uM after 24 hrs by Annexin V/propidium iodide staining based flow cytometry (reference value: 99.38%). The format is functional.
For assay [9], the target named is T2, Alpha-1B adrenergic receptor (Homo sapiens, UniProt P35368).
T2 sequence (P35368 whole entry): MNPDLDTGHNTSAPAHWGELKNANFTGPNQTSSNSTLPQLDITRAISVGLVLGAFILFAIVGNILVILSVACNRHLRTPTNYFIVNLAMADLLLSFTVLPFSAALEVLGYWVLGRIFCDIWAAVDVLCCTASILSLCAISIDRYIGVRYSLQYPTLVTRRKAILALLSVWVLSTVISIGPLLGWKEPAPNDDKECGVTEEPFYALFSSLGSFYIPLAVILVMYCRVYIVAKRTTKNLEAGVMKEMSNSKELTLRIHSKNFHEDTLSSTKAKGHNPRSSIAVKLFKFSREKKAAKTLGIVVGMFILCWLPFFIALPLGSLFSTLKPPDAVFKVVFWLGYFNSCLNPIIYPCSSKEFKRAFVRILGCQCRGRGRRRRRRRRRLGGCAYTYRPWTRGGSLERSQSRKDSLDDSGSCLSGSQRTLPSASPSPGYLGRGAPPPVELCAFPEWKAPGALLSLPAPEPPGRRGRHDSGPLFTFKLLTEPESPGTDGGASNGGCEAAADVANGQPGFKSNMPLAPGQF
Description: Antagonist activity at alpha 1B adrenergic receptor (unknown origin) by luciferase reporter gene assay. The format is functional. In a few lines: as §1

Assay [10] deals with DU-145. Description: Potency index, ratio of naftopidil IC50 to compound IC50 for human DU145 cells. The assay is classed as functional.
In assay [11] the test system is DU-145. Description: Cytotoxicity against human DU145 cells assessed as growth inhibition after 24 hrs by CCK8 assay. The format is functional, cell-based. The settings on record: DU-145, 24 h. In a few lines:
as §2

In assay [12] the target is T3, Alpha-1D adrenergic receptor (Homo sapiens, UniProt P25100).
T3 sequence (P25100 whole entry): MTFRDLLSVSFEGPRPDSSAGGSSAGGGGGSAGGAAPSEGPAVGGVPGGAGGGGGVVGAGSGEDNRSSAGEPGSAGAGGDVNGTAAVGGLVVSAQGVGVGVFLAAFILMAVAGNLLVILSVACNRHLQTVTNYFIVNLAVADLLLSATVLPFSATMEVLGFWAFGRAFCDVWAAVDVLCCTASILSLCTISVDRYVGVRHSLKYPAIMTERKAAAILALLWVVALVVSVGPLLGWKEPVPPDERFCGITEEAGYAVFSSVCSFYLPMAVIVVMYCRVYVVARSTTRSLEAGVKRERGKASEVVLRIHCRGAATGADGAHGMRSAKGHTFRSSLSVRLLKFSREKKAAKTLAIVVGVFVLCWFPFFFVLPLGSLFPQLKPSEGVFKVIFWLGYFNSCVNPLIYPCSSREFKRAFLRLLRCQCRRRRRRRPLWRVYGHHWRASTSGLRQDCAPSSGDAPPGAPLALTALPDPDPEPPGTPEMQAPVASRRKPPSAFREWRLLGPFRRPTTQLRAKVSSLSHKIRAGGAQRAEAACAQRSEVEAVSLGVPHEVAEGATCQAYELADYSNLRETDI
Description: Antagonist activity at alpha 1D adrenergic receptor (unknown origin) by luciferase reporter gene assay. The format is functional. Put shortly:
as §1

For assay [13], the system named is DU-145. Description: Cell cycle arrest in human DU145 cells assessed as accumulation at S phase at 8 uM after 24 hrs by propidium iodide staining based flow cytometry (reference value: 20.64%). The assay is classed as functional.
Assay [14] relates to DU-145. Description: Cell cycle arrest in human DU145 cells assessed as accumulation at G2/M phase at 8 uM after 24 hrs by propidium iodide staining based flow cytometry (reference value: 24.42%). The format is functional.
Assay [15] deals with DU-145. Description: Cell cycle arrest in human DU145 cells assessed as accumulation at G0/G1 phase at 8 uM after 24 hrs by propidium iodide staining based flow cytometry (reference value: 55.49%). The format is functional.
Assay [16] deals with DU-145. Description: Induction of apoptosis in human DU145 cells assessed as necrotic cells at 6 uM after 24 hrs by Annexin V/propidium iodide staining based flow cytometry (reference value: 0.33%). The assay is classed as functional.
The subject of assay [17] is DU-145. Description: Induction of apoptosis in human DU145 cells assessed as live cells at 6 uM after 24 hrs by Annexin V/propidium iodide staining based flow cytometry (reference value: 99.38%). The format is functional.
Assay [18] concerns DU-145. Description: Induction of apoptosis in human DU145 cells assessed as early apoptotic cells at 6 uM after 24 hrs by Annexin V/propidium iodide staining based flow cytometry (reference value: […]). The format is functional.
Assay [19] relates to DU-145. Description: Cell cycle arrest in human DU145 cells assessed as accumulation at S phase at 6 uM after 24 hrs by propidium iodide staining based flow cytometry (reference value: 20.64%). The format is functional.
In assay [20] the test system is DU-145. Description: Induction of apoptosis in human DU145 cells assessed as late apoptotic cells at 6 uM after 24 hrs by Annexin V/propidium iodide staining based flow cytometry (reference value: 0.17%). The assay is classed as functional.
The test system of assay [21] is DU-145. Description: Cell cycle arrest in human DU145 cells assessed as accumulation at G0/G1 phase at 6 uM after 24 hrs by propidium iodide staining based flow cytometry (reference value: 55.49%). The format is functional.
The test system of assay [22] is DU-145. Description: Cell cycle arrest in human DU145 cells assessed as accumulation at G2/M phase at 6 uM after 24 hrs by propidium iodide staining based flow cytometry (reference value: 24.42%). The assay is classed as functional.

Where only a bound is given, the exact number is not on record here.

On to `COc1ccc(N2CCN(CCc3ccc(COc4ccc5c(c4)CCCC5)cc3)CC2)cc1.Cl.Cl`, for which the IC50 is 0.0576 µM in [1]; greater than 50 µM in assay [2]; 76.5 µM in assay [3]; 46.2 µM in assay [6]; 0.972 µM in assay [9]; 0.93 µM in [11]. Moreover, in assay [12], half-maximal inhibition (IC50) was put at 0.736 µM. Besides, the Activity in assay [4] was determined as 0.12%; in assay [5], 0.34%; in assay [7], 0.11%; in assay [8], 99.4%; in assay [13] it was 21.14%; in assay [14], 23.04%. Moreover, the Activity in assay [15] is recorded as 56.91%. The “Ratio IC50” value in assay [10] was 37.

Turning to `Cl.Cl.Fc1ccc(N2CCN(CCc3ccc(COc4ccc5c(c4)CCCC5)cc3)CC2)cc1`, the Activity is recorded as 0.28% in [16]; 99.5% in assay [17]; 0.05% in assay [18]; 20.42% in assay [19]; 0.1% in [20]; 70.5% in [21]. Also, the Activity in [22] amounted to 12.72%. The IC50 in assay [1] was 1.07 µM; in assay [2], greater than 50 µM; in assay [3], 57.3 µM; in assay [6] it was 48.2 µM; in assay [9], 1.12 µM; in assay [11] it was 0.9 µM. Half-maximal inhibition in assay [12] (IC50) was put at 0.103 µM. Besides, in assay [10], the “Ratio IC50” value was 38.

Broadly, the IC50 is the point on the concentration scale where inhibition reaches its midpoint.
